Autophagy HCS = autophagy modulators in MEF cells, primary screen, imaging, high-content, MEF GFP-LC3. MEF GFP-LC3 puncta imaging; test concentration mostly 10 µM. calls only at 10 µM (by protocol). actives 0.98% (n = 190,000). AID 463193, 2010;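 active = percentage of spot-positive cells more than 3 SD above its plate mean, without a fluorescence outlier flag or 80% toxicity; inconclusive = no clear call, values can overlap the other calls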;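 note: spot-positive cell cutoff set from DMSO-treated cells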
Ins promoter up = insulin promoter activators in MIN6 cells, imaging, high-content screening, mouse beta cells; MIN6 insulin promoter-GFP reporter; hits give high values; AID 1625, 2009; z-score at 5 µM; actives 0.3% (n = 190,000);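 active = z-score above 3 at 5 µM with at least 500 cells counted in the well; inconclusive = wells under 500 cells, flagged as cytotoxic or low count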
Dynein cargo inh = inhibitors of GR-EGFP nuclear translocation, primary screen, dynein cargo transport inhibitor project, imaging, high-content, 3617.4 mouse cells; test concentration mostly 20 µM; stimulated with dexamethasone, 1 µM; hits give low values; z-score, hits read low; actives 0.47% (n = 220,000); AID 1381, 2008;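 active = plate z-score of nuclear minus cytoplasmic receptor signal below a set negative limit, without overly bright fluorescence or cell loss, cut at about -3.5 in these data, passing the limit was not always enough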;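 note: z-score of nuclear minus cytoplasmic ring GR-EGFP intensity difference per well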
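Buffer or medium: Induction medium lacking tetracycline, stripped serum | Also added: Dexamethasone agonist, 1.0 µM final, for 30 min | Timing: 48 h induction, 1 h compound, 30 min dex at 37 °C | Detection: Formaldehyde fixation, Hoechst nuclear stain, 10x automated fluorescence imaging | Measure: Nuclear versus cytoplasmic GR-EGFP signal, averaged per well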
Insulin prom inh = inhibitors of insulin promoter-driven GFP, primary screen, imaging, TRM-6 cells (human fetal islet line), eGFP reporter, cell count; reporter expression induced with tamoxifen; inhibition, % at 2 µM; actives 0.9% (n = 130,000);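 active = inhibition above the mean plus 3 SD, with well images judged a real hit on visual review, cut at about 60% in these data, passing the limit was not always enough; inconclusive = inhibition over the cutoff but images rejected on review; inactive = inhibition not above the cutoff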
PERK inhibitor = block of dimerizer-induced PERK translation repression, primary screen, PERK inhibitor project, CHO PERK-DD cells, SEAP luminescence, HTS; CHO PERK-DD fusion, SEAP luminescence translation reporter; inhibition, % at 5.6 µM; actives 0.17% (n = 220,000); AID 1416, 2008;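 active = inhibition above the mean inhibition of all tested compounds plus 3 SD, set separately per screening campaign, cut at about 2.9% in these data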;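 note: PERK kinase domain activated by AP20187 dimerizer at 100 nM; 0% = DMSO with dimerizer and 100% = rapamycin at 8.4 µM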
Target sequence (Q9NZJ5 whole entry, looked up, the tested form may be a part): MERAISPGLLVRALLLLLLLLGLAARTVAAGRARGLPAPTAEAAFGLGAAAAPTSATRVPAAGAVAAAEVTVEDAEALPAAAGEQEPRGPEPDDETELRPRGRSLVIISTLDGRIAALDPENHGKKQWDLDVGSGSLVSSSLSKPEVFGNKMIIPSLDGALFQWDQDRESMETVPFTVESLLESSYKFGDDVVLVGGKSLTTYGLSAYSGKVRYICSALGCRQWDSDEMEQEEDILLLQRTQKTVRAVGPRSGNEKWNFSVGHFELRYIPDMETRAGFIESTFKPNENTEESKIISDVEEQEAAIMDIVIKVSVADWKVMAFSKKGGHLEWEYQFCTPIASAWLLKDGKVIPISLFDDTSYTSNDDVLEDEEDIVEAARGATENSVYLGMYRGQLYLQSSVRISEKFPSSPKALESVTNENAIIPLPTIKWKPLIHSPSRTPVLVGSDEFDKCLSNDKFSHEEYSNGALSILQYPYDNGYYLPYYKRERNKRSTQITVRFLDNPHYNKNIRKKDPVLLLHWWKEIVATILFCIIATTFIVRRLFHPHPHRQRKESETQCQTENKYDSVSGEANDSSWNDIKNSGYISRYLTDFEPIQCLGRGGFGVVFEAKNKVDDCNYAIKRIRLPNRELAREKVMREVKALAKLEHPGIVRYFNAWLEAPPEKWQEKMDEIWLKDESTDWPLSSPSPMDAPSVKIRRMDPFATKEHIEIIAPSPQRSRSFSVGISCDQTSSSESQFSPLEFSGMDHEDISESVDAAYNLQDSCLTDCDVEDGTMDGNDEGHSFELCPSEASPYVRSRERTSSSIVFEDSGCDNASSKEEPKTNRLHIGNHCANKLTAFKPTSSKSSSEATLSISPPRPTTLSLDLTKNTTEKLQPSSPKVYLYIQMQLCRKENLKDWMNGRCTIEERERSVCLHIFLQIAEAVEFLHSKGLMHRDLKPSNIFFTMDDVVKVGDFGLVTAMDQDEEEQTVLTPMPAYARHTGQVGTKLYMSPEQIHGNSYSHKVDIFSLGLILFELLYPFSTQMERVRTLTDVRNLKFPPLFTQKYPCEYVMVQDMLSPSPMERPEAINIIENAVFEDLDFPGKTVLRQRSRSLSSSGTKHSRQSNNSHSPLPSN
An asterisk follows results filed as active; i = inactive; ? = inconclusive; . = no result shown; + = active, no number. Hits are enriched below; roughly 2.1% of the tested compounds scored in any of these assays.

SMILES | Autophagy HCS | Ins promoter up | Dynein cargo inh | Insulin prom inh | PERK inhibitor
COc1ccc(NC(=O)/C=N/O)cc1 | i | 0.25 | -0.49 | . | 0.2
CCC(CO)[n+]1c(C)cc(/C=C2\Sc3ccccc3N2Cc2ccccc2)cc1C (stereo not given) | + | ? | 5.57 | . | -0.5
COc1ccc(CN(C)Cc2nc3scc(-c4ccccc4)c3c(=O)[nH]2)cc1OC | i | -0.28 | -0.293 | -27.0 | -1.1
CCOC(=O)c1c(C)[nH]c(C(=O)N/N=C/c2cccc(OC)c2)c1C | i | 0 | 0.229 | . | -0.1
O=C(Cc1ccccc1)Nc1nc(-c2cccc([N+](=O)[O-])c2)cs1 | i | -0.61 | 1.76 | . | -0.6
COc1cc(C2Nc3cccc4cccc(c34)N2)cc(OC)c1O | + | . | -3.71* | 13.6 | 0.4
COc1cccc(CNCCc2c[nH]c3ccccc23)c1OCc1ccccc1 | i | -1.4 | 0.319 | . | -0.2
CCN(CC(=O)NC1CCS(=O)(=O)C1)c1ccc(S(C)(=O)=O)cc1[N+](=O)[O-] (stereo not given) | + | 1.18 | -0.891 | -17.1 | 1.7
CCn1nc(C)c(/C=N/NC(=O)c2ccoc2C)c1C | i | 1.09 | -0.923 | 28.9 | 1.1
COc1cc(C2C(C#N)=C(N)Oc3cc(O)ccc32)cc(OC)c1OC (stereo not given) | + | . | -0.837 | -47.4 | 0.9
CCc1ccc(NC(=O)C(CC)Sc2nc3cc4c(cc3c(=O)n2Cc2ccco2)OCO4)cc1 (stereo not given) | + | -0.47 | -0.446 | 23.3 | -0.2
COc1ccc2ccccc2c1C(=O)/C=C\c1ccoc1 | i | -0.54 | -0.71 | 78.6* | 0.8
CC(=O)CCc1ccc(Oc2nc(-c3cccnc3)nc3ccccc23)cc1 | i | 0.35 | 2.38 | -14.3 | -0.2
COc1cccc(CN2CCN(Cc3cccn3-c3cccnc3)CC2CCO)c1 (stereo not given) | i | -0.14 | -0.8 | -4.3 | 0.0
O=C(NCc1ccco1)c1cc2ccc(O)cc2oc1=O | i | 0.13 | 0.173 | 91.8* | 0.6
COc1ccc(O)c(/C=N/NC(=S)Nc2cccc(S(=O)(=O)N(C)C)c2)c1 | + | -0.26 | 1.67 | 30.0 | -1.2
CC1CCCC(C)N1/N=C/c1ccccc1C(=O)O (stereo not given) | i | 2.05 | -1.26 | 72.2* | 0.9
O=C(O)c1cc(-c2ccncc2)nc2ccc(F)cc12 | i | 3* | 0.319 | -11.8 | 0.9
O=C(Nc1ccccc1-c1nc2ccccc2s1)C1=COCCO1 | i | -0.67 | -0.0848 | 4.0 | 0.5
COCCCN=C1NN=C(c2cc(C)n(-c3ccccc3)c2C)CS1 | i | -0.59 | -0.808 | 5.6 | 0.5
CCN(CC)CCNC(=O)CSc1c2c(nc3cc(Cl)ccc13)CCCC2 | i | -2.16 | -3.93* | 21.4 | 0.3
COc1ccc2cc(C)c3nnc(SCC(=O)Nc4nc(-c5ccccc5)cs4)n3c2c1 | + | -0.11 | 0.138 | . | 1.5
Cc1csc(SCC(=O)c2c(N)n(C)c(=O)n(C)c2=O)n1 | i | . | 1.07 | 8.6 | -0.6
CC(NCc1cc(Br)ccc1OCC(=O)NCc1ccccc1)c1ccccc1 (stereo not given) | + | -2.55 | -0.949 | -28.6 | -0.3
COc1cc(/C=N/NC(=O)c2ccncc2)ccc1OC(=O)c1ccc([N+](=O)[O-])cc1 | i | 1.14 | 1.34 | 100.0* | -0.6
SMILES | Autophagy HCS | Ins promoter up | Dynein cargo inh | Insulin prom inh | PERK inhibitor
CCOC(=O)n1c(SCC(N)=O)nc2ccccc21 | i | -0.38 | 0.478 | -21.1 | 0.3
CC(=O)Nc1sc(N)nc1-c1ccccc1 | + | 0.23 | -0.746 | . | 1.7
O=Cc1cn(CC(=O)N2CCc3ccccc32)c2ccccc12 | i | 0.88 | -0.238 | . | 1.2
CCOC(=O)c1c(-c2ccccc2)csc1NC(=O)CSc1ccccc1 | i | 0.03 | -0.521 | . | 0.7
O=C(C1CN(S(=O)(=O)c2ccccc2)CCN1S(=O)(=O)c1ccccc1)N1CCCCCC1 (stereo not given) | i | 1.05 | 1.86 | 100.0* | 0.6
COc1ccc(N/N=C(\C=N\O)C(=O)c2ccc(OC)cc2)cc1 | + | -0.68 | 0.148 | -25.0 | -0.5
CC(C)n1c(CSCc2ccc(Cl)cc2Cl)n[nH]c1=S | i | -0.16 | 1.09 | . | 0.9
CCOc1cccc2cc(-c3cn4cc(C)ccc4n3)c(=O)oc12 | + | -1.08 | -1.11 | 10.0 | 0.2
CCn1cc(C(C)NC(=O)COc2ccc(Cl)cc2C)c(C)n1 (stereo not given) | i | -0.04 | 1.24 | -31.2 | -0.4
O/N=C/c1ccc2ccccc2n1 | . | 1.95 | 0.251 | . | 0.3
CCc1cccc2c(C#N)cn(CC(=O)NCc3ccco3)c12 | i | 0.31 | -0.725 | -74.1 | 0.5
Cc1ccccc1NC(=O)NCCCN1CCN(C2CCCCC2)CC1 | i | 0.73 | 2.83 | -10.0 | -0.8
OCCC1CN(Cc2nc3ccc(F)cc3[nH]2)CCN1C1CCCC1 (stereo not given) | . | -0.43 | 0.346 | . | -0.7
COc1cc2c3nnc(-c4ccc(F)cc4)c-3cn(Cc3cccc(F)c3)c2cc1OC | + | 0.53 | 1.61 | i | 0.6
O=C(Nc1nccs1)c1ccc2c(=O)n3c(nc2c1)CCCCC3 | i | -0.12 | -0.919 | . | -0.2
N#Cc1cnn2c3c(cnc12)C(=O)N1CCc2ccccc2C1C3 (stereo not given) | i | -0.48 | -0.232 | 35.0 | 0.2
CCN1C(=O)/C(=C\c2nc3ccccc3c(=O)n2CC)c2ccccc21 | + | 0.53 | -0.351 | . | -1.7
COC(=O)c1cc(COc2ccc3c(c2)oc(=O)c2ccccc23)c(C)o1 | i | -0.28 | -0.858 | -5.7 | 0.7
Cc1ccsc1/C=N/NC(=O)c1ccncc1 | i | -1.21 | 1.25 | 18.5 | 0.1
Cc1cccc2nc(COc3ccc(Cl)c4cccnc34)cn12 | i | -1 | 0.403 | -13.5 | 1.0
CCN1CCCC1CNC(=O)c1cc2c(-c3ccc(Cl)cc3)nn(C)c2s1 (stereo not given) | + | -1.94 | 1.93 | . | -1.6
CCOC(=O)C1CC2CC(C1)CN(C(=O)C1CCCCC1)C2 (stereo not given) | i | 0 | 1.15 | . | -1.1
Cc1cc(C)c(OCC(=O)Nc2ccc(NC(=O)c3ccco3)cc2)c([N+](=O)[O-])c1 | i | -0.06 | -0.234 | 64.3* | -0.4
CCN(CC)c1ccc(/C=N/NC(=O)c2cccc(S(=O)(=O)Nc3ccccc3OC)c2)c(O)c1 | + | ? | 0.804 | 56.0 | -1.1
Cc1cc(C)n(-c2ccc(F)cc2CN2CCN(C3CCCC3)C(CCO)C2)n1 (stereo not given) | + | 0.53 | -0.177 | . | 0.2
Cc1cccc2sc(NNC(=O)c3ccc(S(=O)(=O)N4CCc5ccccc5C4)cc3)nc12 | i | -2.42 | 2.89 | 70.7* | 0.6
CCOc1ccc2nc(-c3ccccc3)[nH]c2c1 | i | 0 | -0.392 | 85.7* | 0.8
Cc1c(CNC(=O)c2cnn3c2NC(c2ccc(Br)cc2)CC3C(F)(F)F)cnn1C (stereo not given) | i | 0.29 | 1.03 | 80.7* | 0.1

Screening data (PubChem)
